# Measured values as given in article PMC5843917 (Journal of the Renin-Angiotensin-Aldosterone System: JRAAS, 2017).
# Tests used:
# [1] = cited from earlier work
# urine aldosterone = test: 24-hour urine aldosterone excretion after multiple dosing; type: in vivo, human; conditions: spironolactone 25 mg/d
# In short: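 Once-daily oral dosing for 8 days in healthy adults (0.1–100 mg; solution in degassed Sprite; double-dummy with an MR antagonist capsule). Urine pooled over 24 h from pre-dose Day 3 to pre-dose Day 4, and from pre-dose Day 7 to pre-dose Day 8, and assayed for aldosterone. Data ln-transformed and fitted with a mixed model (fixed treatment and period, random subject). Ratios of LS geometric means with 90% CIs.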
# plasma aldosterone = test: Basal plasma aldosterone concentration; type: in vivo, human; conditions: multiple dose, model estimate (CV%)
# [2] = test system: plasma aldosterone, corticosterone, 11-deoxycorticosterone; test: IV ACTH challenge Day 8: plasma aldosterone and precursors; type: in vivo, human
# In short: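 After 8 days of oral once-daily dosing in healthy adults, an IV ACTH challenge was given 1 h post-dose on Day 8. Plasma aldosterone, corticosterone and 11-deoxycorticosterone were drawn at −15 min (baseline) and at 30 and 60 min post-challenge. Read-out was change from pre-challenge, averaged over 30 and 60 min. Stimulated aldosterone was fitted with a hyperbolic Imax model against dose and plasma drug level.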
# [3] = test system: plasma cortisol and 11-deoxycortisol (CYP11B1); test: IV ACTH challenge Day 8: plasma cortisol and 11-deoxycortisol; type: in vivo, human; conditions: spironolactone 25 mg/d
# In short: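 IV ACTH challenge 1 h after the Day 8 oral dose, following daily dosing at 0.1–100 mg in healthy adults (crossover with placebo and an MR antagonist). Plasma cortisol and 11-deoxycortisol were drawn at −15, 30 and 60 min. Read-out was mean change from pre-challenge, with cortisol expressed as the average post-challenge concentration over the 1-h period.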
# serum K+ [4] = test: Basal serum potassium after multiple dosing; type: in vivo, human; conditions: model estimate (CV%)
# serum K+ [5] = test: Oral K+ challenge Day 7: serum K+ and K+ renal clearance; type: in vivo, human
# In short: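 On Day 7 of once-daily oral dosing, healthy adults received an oral 40 mEq K+ load 3 h post-dose. Dietary K+ that day was cut by 40 mEq to hold daily intake at 125 mEq. Serum K+ was followed for 5 h post-challenge, and Cavg was taken over 5 h. Renal clearance = urinary excretion / serum AUC. Post-challenge K+ was fitted with a hyperbolic Emax model (additive above placebo).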
# urinary K+ excretion = test: 24-hour urinary K+ excretion Days 3 and 7; type: in vivo, human; conditions: spironolactone 25 mg/d
# [6] = Safety and tolerability in healthy subjects; type: in vivo, human; conditions: multiple administration, ASEB
# In short: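 Two studies in healthy adults confined to the unit: a single ascending oral dose (0.1–300 mg) and once-daily dosing for 8 days (0.1–100 mg) with placebo and an MR antagonist in double-dummy crossover. Safety covered vital signs, ECG, and hepatic and renal laboratory tests. Blood pressure was taken repeatedly over Days 3 and 7. Average MAP = area under the MAP–time curve to 24 h divided by 24 h.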
# aldosterone and cortisol = conditions: cited from earlier work
# [7] = test system: blood pressure, ACTH-stimulated cortisol; conditions: primary hypertension, all doses tested; cited from earlier work
compound,measurement,setting,value
C[C@]12CCC(=O)C=C1CC[C@@H]1[C@@H]2[C@@H](O)C[C@]2(C=O)[C@@H](C(=O)CO)CC[C@@H]12 [aldosterone],disappearance half-life of radiolabeled aldosterone,[1],35 min
CC(=O)S[C@@H]1CC2=CC(=O)CC[C@]2(C)[C@H]2CC[C@@]3(C)[C@@H](CC[C@@]34CCC(=O)O4)[C@H]12 [Spironolactone],effect on urine aldosterone excretion,urine aldosterone,elevated urine aldosterone excretion
same,Spironolactone (50 mg) effect on PAC,plasma aldosterone,49 (19%) pg/ml
same,effect on PAC following the ACTH challenge,"[2]; spironolactone 25 mg/d, Day 8",no effect on PAC
same,Spironolactone (50 mg) effect on PAC,"[2]; stimulated, post-ACTH, model estimate (CV%)",18 (89%) pg/ml
same,plasma cortisol after ACTH challenge compared to placebo,[3],No differences
same,Spironolactone (50 mg) effect on K+,serum K+ [4],0.02 (232%) mM
same,"average serum K+ over 5 h post oral K+ challenge (Cavg, mean±SD)","serum K+ [5]; spironolactone 25 mg/d, Day 7",4.5 ± 0.2 mmol/L
same,Spironolactone (50 mg) effect on K+,"serum K+ [5]; stimulated, post-K+ challenge, model estimate (CV%)",0.09 (68%) mM
same,24-hour urinary K+ excretion (mean±SD),"urinary K+ excretion; Day 3, placebo 99±19",97 ± 20 mmol
same,24-hour urinary K+ excretion (mean±SD),"urinary K+ excretion; Day 7, placebo 110±23",117 ± 17 mmol
same,effects on mean arterial pressure (MAP),[6],no clear effects
N#Cc1ccc([C@H]2CCc3cncn32)c(F)c1 [LCI699],plasma and 24-h urinary aldosterone,"aldosterone and cortisol; Na+-depleted healthy volunteers, dose-dependent",decreased both plasma and 24-h urinary aldosterone
same,ACTH-stimulated aldosterone elevation,"aldosterone and cortisol; all three doses (0.5, 1 and 3 mg)",inhibited ACTH-stimulated aldosterone elevation
same,ACTH-stimulated cortisol production,aldosterone and cortisol; higher dose of 3 mg,significantly inhibited ACTH-stimulated cortisol production
same,ACTH-stimulated cortisol production,[7],significantly inhibited ACTH-stimulated cortisol production
